# Legend:
# [1] = Terminal half life in ICR mouse at 2 mg/kg, iv administered as single dose by LC/MS/MS analysis; assay type: ADME, organism-based; details: in vivo, read-out: beta t1/2 (converted)
# Method in brief: (§1)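 Male ICR mice (8 weeks) fasted overnight and fed 7 h post-dose. Dosing was either a single IV dose of 2 mg/kg in saline or a single oral dose of 10 mg/kg in 0.5 w/v% MC. Orbital plexus blood was taken under anesthesia at serial times to 24 h. Plasma was extracted with acetonitrile/methanol plus internal standard and quantified by LC/MS/MS.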
# [2] = Volume of distribution at steady state in ICR mouse at 2 mg/kg, iv administered as single dose by LC/MS/MS analysis; assay type: ADME, organism-based; details: in vivo, read-out: Vdss; method in brief: as §1
# [3] = AUC (0 to 1.5 hrs) in C57BL/6J mouse pancreas at 30 mg/kg, po administered as single dose by LC/MS/MS analysis; assay type: ADME, organism-based; parameters: time < 1.5 hr, dose 30 mg/kg, route oral; details: in vivo
# [4] = Ratio of AUC (0 to 1.5 hrs) in C57BL/6J mouse liver to plasma at 10 mg/kg, po administered as single dose by LC/MS/MS analysis; assay type: ADME, organism-based; details: liver and plasma, read-out: Ratio AUC
# [5] = Ratio of AUC (0 to 1.5 hrs) in C57BL/6J mouse liver to pancreas at 10 mg/kg, po administered as single dose by LC/MS/MS analysis; assay type: ADME, organism-based; details: in vivo
# [6] = Ratio of AUC (0 to 1.5 hrs) in C57BL/6J mouse pancreas to plasma at 100 mg/kg, po administered as single dose by LC/MS/MS analysis; assay type: ADME, organism-based; details: pancreas and plasma, read-out: Ratio AUC
# Method in brief: (§2)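 Overnight-fasted male C57BL/6J mice (8 weeks) given a single oral dose (10, 30 or 100 mg/kg) in 0.1 w/v% Tween80 / 0.5 w/v% MC. Plasma taken via postcaval vein, liver and pancreas dissected and homogenized at 0.5, 1 and 1.5 h. LC/MS/MS with internal standard after acetonitrile/methanol extraction. AUC0-1.5h by trapezoidal rule, mean ± SD (n = 3). Kp = AUCtissue/AUCplasma. L/P = AUCliver/AUCpancreas.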
# [7] = Clearance in ICR mouse plasma at 2 mg/kg, iv administered as single dose by LC/MS/MS analysis; assay type: ADME, organism-based; method in brief: as §1
# Mus musculus [8] = assay: Toxicity in ob/ob mouse assessed as effect on hepatic tryglyceride level at 10 to 30 mg/kg, po bid administered for 28 days measured up to post last dose; assay type: organism-based; details: in vivo, 672 h
# Method in brief: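 Male ob/ob mice (9 weeks) dosed orally twice daily for 4 weeks, vehicle 0.5% MC. Plasma glucose measured by portable glucometer at 2 and 4 weeks. Liver TG assessed at the end of treatment. Mean ± SEM (n = 10), Dunnett's test versus vehicle.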
# [9] = Cytotoxicity against rat primary hepatocytes assessed as reduction in cell viability after 24 hrs by AlamarBlue assay; assay type: cell-based, Hepatocyte
# Method in brief: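 Hepatocytes isolated from male SD rats (7 weeks) by two-step collagenase perfusion. Seeded at 2–3×10^4/well on collagen in modified WE medium with 10% FBS, dexamethasone and insulin, switched to serum-free medium at 4 h. At 20–24 h exposed 24 h to 1–100 µM final, 1% DMSO vehicle. Viability read by alamarBlue.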
# [10] = AUC (0 to 1.5 hrs) in C57BL/6J mouse plasma at 30 mg/kg, po administered as single dose by LC/MS/MS analysis; assay type: ADME, organism-based; parameters: dose 30 mg/kg, time < 1.5 hr, route oral
# [11] = AUC (0 to 1.5 hrs) in C57BL/6J mouse liver at 10 mg/kg, po administered as single dose by LC/MS/MS analysis; assay type: ADME, organism-based; parameters: time < 1.5 hr, dose 10 mg/kg, route oral; details: in vivo
# [12] = Ratio of AUC (0 to 1.5 hrs) in C57BL/6J mouse pancreas to plasma at 10 mg/kg, po administered as single dose by LC/MS/MS analysis; assay type: ADME, organism-based; details: pancreas and plasma, read-out: Ratio AUC
# [13] = AUC (0 to 1.5 hrs) in C57BL/6J mouse liver at 30 mg/kg, po administered as single dose by LC/MS/MS analysis; assay type: ADME, organism-based; parameters: dose 30 mg/kg, time < 1.5 hr, route oral; details: in vivo
# [14] = AUC (0 to infinity) in ICR mouse at 10 mg/kg, po administered as single dose by LC/MS/MS analysis; assay type: ADME, organism-based; parameters: dose 10 mg/kg, route oral, time infinity; details: in vivo; method in brief: as §1
# Mus musculus [15] = assay: Toxicity in C57BL/6J mouse assessed as hypoglycemia at <100 mg/kg, po measured up to 300 mins by glucometric method; assay type: organism-based; details: in vivo, 5 h
# Method in brief: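 Male C57BL/6J mice (8 weeks) fasted 2 h and dosed orally at time 0 (n = 8/group). Tail vein glucose measured by glucometer at 0, 60, 120, 180, 240 and 300 min. Hypoglycemia defined as plasma glucose < 60 mg/dL. Mean ± SEM, Dunnett's test.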
# [16] = Tmax in ICR mouse at 10 mg/kg, po administered as single dose by LC/MS/MS analysis; assay type: ADME, organism-based; details: in vivo; method in brief: as §1
# [17] = Ratio of AUC (0 to 1.5 hrs) in C57BL/6J mouse liver to pancreas at 30 mg/kg, po administered as single dose by LC/MS/MS analysis; assay type: ADME, organism-based; details: in vivo
# [18] = AUC (0 to 1.5 hrs) in C57BL/6J mouse liver at 100 mg/kg, po administered as single dose by LC/MS/MS analysis; assay type: ADME, organism-based; parameters: time < 1.5 hr, dose 100 mg/kg, route oral; details: in vivo; method in brief: as §2
# [19] = Cytotoxicity against CHOK1 cells assessed as reduction in cell viability after 24 hrs by WST1 assay; assay type: cell-based, Cricetulus griseus; details: chinese hamster, CHO-K1 cells
# Method in brief: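 CHO-K1 cells plated at 6000/well in Ham's F12K with 2% FBS and 1 mM L-glutamine plus antibiotics, incubated overnight at 37 °C, 5% CO2. Exposed 24 h to compound at 1–100 µM final, with 1% DMSO vehicle and benzbromarone positive control. Viability read by WST-1.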
# [20] = target: Voltage-gated inwardly rectifying potassium channel KCNH2 (Homo sapiens, UniProt Q12809); assay: Inhibition of human ERG expressed in HEK293 cells at -80 holding potential by whole patch clamp assay; assay type: cell-based
# Voltage-gated inwardly rectifying potassium channel KCNH2, sequence (Q12809 whole entry, the tested form may be a part): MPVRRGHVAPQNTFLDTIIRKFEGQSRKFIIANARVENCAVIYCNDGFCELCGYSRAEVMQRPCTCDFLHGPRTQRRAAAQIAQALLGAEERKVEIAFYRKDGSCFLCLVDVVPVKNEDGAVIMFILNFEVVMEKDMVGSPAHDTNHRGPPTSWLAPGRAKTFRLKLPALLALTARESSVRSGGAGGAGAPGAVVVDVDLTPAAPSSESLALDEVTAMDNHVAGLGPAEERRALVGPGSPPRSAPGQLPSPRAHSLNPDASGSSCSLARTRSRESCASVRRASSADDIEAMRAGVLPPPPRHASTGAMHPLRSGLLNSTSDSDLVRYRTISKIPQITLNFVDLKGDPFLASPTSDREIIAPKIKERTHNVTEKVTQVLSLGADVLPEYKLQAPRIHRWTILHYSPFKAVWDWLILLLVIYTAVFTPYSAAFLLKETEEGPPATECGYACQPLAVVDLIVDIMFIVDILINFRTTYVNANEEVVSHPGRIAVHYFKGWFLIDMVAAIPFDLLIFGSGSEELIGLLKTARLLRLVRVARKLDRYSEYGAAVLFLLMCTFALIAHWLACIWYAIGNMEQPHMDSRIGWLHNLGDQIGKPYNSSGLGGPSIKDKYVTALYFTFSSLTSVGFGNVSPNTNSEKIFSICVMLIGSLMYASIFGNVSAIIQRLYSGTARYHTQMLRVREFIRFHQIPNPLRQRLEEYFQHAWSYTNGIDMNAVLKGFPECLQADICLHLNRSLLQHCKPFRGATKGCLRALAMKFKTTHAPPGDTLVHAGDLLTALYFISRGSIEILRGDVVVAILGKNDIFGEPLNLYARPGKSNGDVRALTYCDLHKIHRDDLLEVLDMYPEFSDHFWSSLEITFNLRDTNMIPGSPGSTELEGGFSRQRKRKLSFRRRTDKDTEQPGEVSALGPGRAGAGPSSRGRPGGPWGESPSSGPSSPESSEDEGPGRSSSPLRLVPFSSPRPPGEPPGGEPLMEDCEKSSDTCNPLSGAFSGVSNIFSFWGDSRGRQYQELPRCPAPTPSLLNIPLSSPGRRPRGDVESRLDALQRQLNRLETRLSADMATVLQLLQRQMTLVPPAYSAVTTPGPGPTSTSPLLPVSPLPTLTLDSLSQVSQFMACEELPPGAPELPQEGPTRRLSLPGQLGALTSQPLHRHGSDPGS
# Method in brief: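 Whole-cell patch clamp on HEK293 stably expressing hERG, perfused at 26.0 ± 2.0 °C. Holding potential −80 mV. Steps to −40 to +20 mV for 1.5 s, then −50 mV for 1.5 s, repeated every 15 s. Concentrations 3–300 µM, 0.1% DMSO vehicle, E-4031 positive control.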
# [21] = AUC (0 to 1.5 hrs) in C57BL/6J mouse pancreas at 100 mg/kg, po administered as single dose by LC/MS/MS analysis; assay type: ADME, organism-based; parameters: time < 1.5 hr, dose 100 mg/kg, route oral; details: in vivo; method in brief: as §2
# [22] = Ratio of AUC (0 to 1.5 hrs) in C57BL/6J mouse liver to pancreas at 100 mg/kg, po administered as single dose by LC/MS/MS analysis; assay type: ADME, organism-based; details: in vivo; method in brief: as §2
# [23] = Oral bioavailability in ICR mouse at 10 mg/kg administered as single dose by LC/MS/MS analysis; assay type: ADME, organism-based; details: in vivo; method in brief: as §1
# [24] = AUC (0 to 1.5 hrs) in C57BL/6J mouse pancreas at 10 mg/kg, po administered as single dose by LC/MS/MS analysis; assay type: ADME, organism-based; parameters: dose 10 mg/kg, time < 1.5 hr, route oral; details: in vivo
# [25] = Ratio of AUC (0 to 1.5 hrs) in C57BL/6J mouse liver to plasma at 30 mg/kg, po administered as single dose by LC/MS/MS analysis; assay type: ADME, organism-based; details: liver and plasma, read-out: Ratio AUC
# [26] = Cmax in ICR mouse at 10 mg/kg, po administered as single dose by LC/MS/MS analysis; assay type: ADME, organism-based; parameters: dose 10 mg/kg, route oral; details: in vivo; method in brief: as §1
# [27] = Primary phase half life in ICR mouse at 2 mg/kg, iv administered as single dose by LC/MS/MS analysis; assay type: ADME, organism-based; details: in vivo, read-out: alphat1/2 (converted); method in brief: as §1
# [28] = AUC (0 to 1.5 hrs) in C57BL/6J mouse plasma at 100 mg/kg, po administered as single dose by LC/MS/MS analysis; assay type: ADME, organism-based; parameters: time < 1.5 hr, dose 100 mg/kg, route oral; method in brief: as §2
# [29] = Terminal half life in ICR mouse at 10 mg/kg, po administered as single dose by LC/MS/MS analysis; assay type: ADME, organism-based; details: in vivo, read-out: beta t1/2 (converted); method in brief: as §1
# [30] = Ratio of AUC (0 to 1.5 hrs) in C57BL/6J mouse pancreas to plasma at 30 mg/kg, po administered as single dose by LC/MS/MS analysis; assay type: ADME, organism-based; details: pancreas and plasma, read-out: Ratio AUC
# [31] = AUC (0 to infinity) in ICR mouse at 2 mg/kg, iv administered as single dose by LC/MS/MS analysis; assay type: ADME, organism-based; parameters: dose 2 mg/kg, route intravenous, time infinity; details: in vivo; method in brief: as §1
# [32] = Ratio of AUC (0 to 1.5 hrs) in C57BL/6J mouse liver to plasma at 100 mg/kg, po administered as single dose by LC/MS/MS analysis; assay type: ADME, organism-based; details: liver and plasma, read-out: Ratio AUC; method in brief: as §2
# [33] = AUC (0 to 1.5 hrs) in C57BL/6J mouse plasma at 10 mg/kg, po administered as single dose by LC/MS/MS analysis; assay type: ADME, organism-based; parameters: time < 1.5 hr, dose 10 mg/kg, route oral
smiles,measurement,setting,value
CCN(CC(=O)O)CC(=O)N1CCC[C@H]1c1cc(C(=O)Nc2ncc(F)s2)c(C)s1,half-life,[1],1.6 h
same,Vd,[2],0.31 L/kg
same,AUC,[3],1430 ng·h/g
same,Kp,[4],1.3
same,Ratio AUC,[5],20.6
same,Kp,[6],0.12
same,clearance,[7],3.88 mL/min/kg
same,Activity,Mus musculus [8],Non-Toxic
same,CC50 at 24 h,[9],> 100 µM
same,AUC(0-t) at 1.5 h,[10],17700 ng·h/mL
same,AUC,[11],8910 ng·h/g
same,Kp,[12],0.064
same,AUC,[13],32300 ng·h/g
same,AUC(0-inf),[14],8600 ng·h/mL
same,Activity,Mus musculus [15],Non-Toxic
same,Tmax,[16],0.25 h
same,Ratio AUC,[17],22.5
same,AUC,[18],148000 ng·h/g
same,CC50 at 24 h,[19],> 100 µM
same,IC50,[20],> 300 µM
same,AUC,[21],10500 ng·h/g
same,Ratio AUC,[22],14
same,bioavailability,[23],20%
same,AUC,[24],433 ng·h/g
same,Kp,[25],1.6
same,Cmax,[26],3020 ng/mL
same,half-life,[27],0.47 h
same,AUC(0-t) at 1.5 h,[28],86900 ng·h/mL
same,half-life,[29],2 h
same,Kp,[30],0.081
same,AUC(0-inf),[31],8580 ng·h/mL
same,Kp,[32],1.7
same,AUC(0-t) at 1.5 h,[33],6750 ng·h/mL

# — ChEMBL document CHEMBL4270548, “Discovery of a potent glucokinase activator with a favorable liver and pancreas distribution pattern for the treatment of type 2 diabetes mellitus” (Eur J Med Chem, 2018)
